Assay results from different studies.
Compare with care: the assays were run in different laboratories.
CDK7 with cyclin H: Cyclin-dependent kinase 7, with cyclin H (CDK7, Homo sapiens, UniProt P50613)
CDK7: Cyclin-dependent kinase 7 (CDK7, Homo sapiens, UniProt P50613)

COc1cc(Nc2c(C#N)cnc3cc(OCCCN4CCN(C)CC4)c(OC)cc23)c(Cl)cc1Cl  remaining signal (CDK7 with cyclin H; cell-free assay; 0.5 µM): 113%
CC(C)(C)c1nc2c(s1)c1nc(N)ncc1c1ccc(NS(=O)(=O)c3c(F)cccc3F)c(F)c12  remaining activity (CDK7 with cyclin H; enzyme activity, inhibitor, radiometric; 1 µM): 123%
CC(/C=C/C=C(\C)C(=O)O[C@@H]1O[C@H](CO[C@@H]2O[C@H](CO)[C@@H](O)[C@H](O)[C@H]2O)[C@@H](O)[C@H](O)[C@H]1O)=C\C=C\C=C(C)\C=C\C=C(/C)C(=O)O[C@@H]1O[C@H](CO[C@@H]2O[C@H](CO)[C@@H](O)[C@H](O)[C@H]2O)[C@@H](O)[C@H](O)[C@H]1O  inhibition (CDK7 with cyclin H; enzyme activity, inhibitor, ADP detection; 10 µM): 22.8%
CC(C)c1ccc(NC(=O)c2cccs2)c(-c2nc3ccccc3[nH]c2=O)c1  activity vs control (CDK7; enzyme activity, inhibitor; 1 µM): 85%
Cc1nc(Cc2cccc(C(F)(F)F)c2)sc1-c1ccc(C(N)=O)nc1  remaining binding (CDK7; cell-free assay, competition with immobilised ligand; 1 µM): 90%
CNC(=O)c1cc(Oc2ccc(NC(=O)Nc3ccc(Cl)c(C(F)(F)F)c3)cc2)ccn1  inhibition (CDK7 with cyclin H; enzyme activity, inhibitor; 0.3 µM): -3%
C[C@@H]1CN(c2cc(-c3n[nH]c4ccc(OC5(C)CC5)cc34)ncn2)C[C@H](C)O1  remaining binding (CDK7; cell-free assay, competition with immobilised ligand; 0.1 µM): 56%
CC1=C(/C=C/C(C)=C/C=C/C(C)=C/C=C/C=C(C)/C=C/C=C(C)/C=C/C2=C(C)CCCC2(C)C)C(C)(C)CCC1  inhibition (CDK7 with cyclin H; enzyme activity, inhibitor, ADP detection; 10 µM): 19.7%
CCCCNc1ncc2c(-c3ccc(F)cc3)nn(C[C@H]3CC[C@H](N)CC3)c2n1  inhibition (CDK7; target engagement in cells, inhibitor, chemoproteomics; 20 mM): 31.5%
O=C(NCc1ncc(C(F)(F)F)cc1Cl)c1ccc2c(c1)C1(CCS(=O)(=O)CC1)[C@@H](C1CC1)N2S(=O)(=O)c1ccc(F)cc1  remaining binding (CDK7; cell-free assay, competition with immobilised ligand; 1 µM): 56%
O=C(Nc1cnn(-c2csc(C(=O)NC3COC3)c2)c1)Nc1ccccc1Cl  remaining activity (CDK7 with cyclin H; enzyme activity, inhibitor; 5 µM): 99.7%
CN1C(=N)N(C)/C(=C/c2c[nH]c3ccccc23)C1=O  inhibition (CDK7 with cyclin H; enzyme activity, inhibitor, ADP detection; 10 µM): 34.1%
CN(C)C(=O)Cn1cc(-c2nc([C@@](C)(c3ccc(-c4cnc(N)nc4)cc3)C3CC3)no2)cn1  remaining binding (CDK7; cell-free assay, competition with immobilised ligand; 1 µM): 59%
COC(=O)[C@H]1[C@H]2C[C@@H]3c4[nH]c5cc(OC)ccc5c4CCN3C[C@H]2C[C@@H](OC(=O)c2cc(OC)c(OC)c(OC)c2)[C@@H]1OC  inhibition (CDK7 with cyclin H; enzyme activity, inhibitor, ADP detection; 10 µM): -37.8%
O=C1Nc2ccc(Cl)cc2C1=Cc1cc(Cl)c(O)c(Cl)c1  remaining signal (CDK7 with cyclin H; cell-free assay; 0.5 µM): 96.7%
C=C(C)[C@@H]1CC[C@]2(C(=O)O)CC[C@]3(C)[C@H](CC[C@@H]4[C@@]5(C)CC[C@H](O)C(C)(C)[C@@H]5CC[C@]43C)[C@@H]12  inhibition (CDK7 with cyclin H; enzyme activity, inhibitor, ADP detection; 10 µM): 35.2%
CO[C@@H](C)c1c(Nc2ccc([C@@H](N(C)C(=O)C3CCS(=O)(=O)CC3)C(F)(F)F)cc2)cnc2cc(Cl)nn12  remaining binding (CDK7; cell-free assay, competition with immobilised ligand; 1 µM): 100%
